Test results: ChEMBL document CHEMBL2010680, “Short cyclic peptides derived from the C-terminal sequence of α1-antitrypsin exhibit significant anti-HIV-1 activity” (Bioorg Med Chem Lett, 2012)
Peptide text beside a SMILES is read from it.

How the values were obtained:
[1] = tested on: Human immunodeficiency virus 1; test: Antiviral activity against Human immunodeficiency virus 1 3B infected in human MT2 cells assessed as inhibition of viral replication after 4 days by ELISA; type: functional, organism-based; conditions: MT2, 96 h
How it was run: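 Read-out is HIV-1 gag p24 antigen in culture supernatants, measured by ELISA and collected on the fourth day post-infection.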

[2] = Cytotoxicity against human MT2 cells after 4 days by XTT assay; type: cell-based
How it was run: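 Peptide at graded concentrations was added to an equal volume of MT-2 cells (5 × 10^5/ml) and incubated 4 days at 37 °C. XTT (1 mg/ml) was added, and 4 h later soluble formazan was read at 450 nm with a 650 nm reference. CC50 was calculated from the dose-response.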

[3] = tested on: Human immunodeficiency virus 1; test: Antiviral activity against Human immunodeficiency virus type 1 SF162 pseudovirus expressing envelope glycoprotein 160 infected in human U87 cells after 48 hrs by luminometric analysis; type: functional, cell-based, U-87MG ATCC; conditions: Human immunodeficiency virus 1, SF162 ISOLATE, U-87 MG
How it was run: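 U87-CCR5 cells were seeded overnight. Pseudovirus (1 ng p24/well) was preincubated with peptide at the indicated concentration for 30 min at 37 °C, then added to the cells for 48 h. Cells were washed with PBS and lysed, and luciferase activity was measured by luminometer. Each peptide was tested in triplicate; data are mean ± SD.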

[4] = Inhibition of Human immunodeficiency virus 1 3B envelope glycoprotein-mediated cell-cell fusion of infected H9 cells to human MT2 cells measured 2 hrs after wash out by fluorescence analysis; type: cell-based; conditions: MT2, 2 h
How it was run: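 Fluorescence-labeled H9/HIV-1 IIIB cells were washed, then mixed with MT-2 cells at 1:5 for 2 h at 37 °C, without or with peptide at graded concentrations. Fused cells were counted by fluorescence microscopy, percent inhibition of fusion was calculated, and IC50 was derived from the dose-response.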

Compound | IC50 [1] | IC50 [3] | IC50 [4] | CC50 at 96 h [2]
H-NKPFVFLM-OH | > 100 µM | – | – | –
H-KPFVFLM-OH | > 100 µM | – | – | –
H-PFVFLR-OH | > 100 µM | – | > 200 µM | –
H-FVFLM-OH | > 100 µM | – | – | –
CC(C)C[C@@H]1NC(=O)[C@H](Cc2ccccc2)NC(=O)[C@H](C(C)C)NC(=O)[C@H](Cc2ccccc2)NC(=O)[C@@H]2CCCN2C(=O)[C@H](CS)NC(=O)[C@H](CCCNC(=N)N)NC1=O (cyclo(CPFVFLR)) | 74.1 µM | – | 74 µM | > 200 µM
H-PEVFLM-OH | > 100 µM | – | > 200 µM | –
H-PFVFLM-OH | > 100 µM | – | > 200 µM | –

Continued, in another order:

IC50 [1] | IC50 [3] | IC50 [4] | Compound | CC50 at 96 h [2]
8.96 µM | 5.95 µM | 67.2 µM | CSCC[C@@H]1NC(=O)[C@H](CC(C)C)NC(=O)[C@H](Cc2ccccc2)NC(=O)[C@H](C(C)C)NC(=O)[C@H](Cc2ccccc2)NC(=O)[C@@H]2CCCN2C(=O)[C@H](CS)NC1=O (cyclo(CPFVFLM)) | > 200 µM
> 100 µM | – | > 200 µM | H-PFVFLE-OH | –
55.8 µM | – | 116 µM | CC(C)C[C@@H]1NC(=O)[C@H](Cc2ccccc2)NC(=O)[C@H](C(C)C)NC(=O)[C@H](Cc2ccccc2)NC(=O)[C@@H]2CCCN2C(=O)[C@H](CS)NC(=O)[C@H](CCC(=O)O)NC1=O (cyclo(CPFVFLE)) | > 200 µM
> 100 µM | – | > 200 µM | CSCC[C@@H]1NC(=O)[C@H](CC(C)C)NC(=O)[C@H](Cc2ccccc2)NC(=O)[C@H](C(C)C)NC(=O)[C@H](CCC(=O)O)NC(=O)[C@@H]2CCCN2C(=O)[C@H](CS)NC1=O (cyclo(CPEVFLM)) | > 200 µM
> 100 µM | – | – | H-PFVYLI-OH | –
> 100 µM | – | – | H-EFVFLM-OH | –
